# Screening results deposited in PubChem by Sanford-Burnham Center for Chemical Genomics.
# Shown are actives, neighbours in structure and some others; about 1.5% of the full set was active somewhere.
# TRAIL sens C8 – viability loss with TRAIL in NB7+C8 cells, primary screen, TRAIL sensitizer project, cell-based, ATPlite luminescence | inhibition (viability loss, TRAIL sensitization), % at 10 µM | hit rate 1% among 360,000 | AID 624354, 2012;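 active means compounds causing at least 50% loss of cell viability in the single-dose screen, relative to plate controls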
# FLuc act counter – FLuc activators, initial screening, artefact control for FLuc-dependent activation tests, biochemical, ATPlite luminescence; Luciferin 4-monooxygenase (Photinus pyralis), P08659; ATPlite luciferase biochemical, 10 min; 0 = ATP-free wells, 1 = DMSO control; activation factor at 10 µM; 200,000 tested, under 10 active; AID 1027, 2008;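 active means luciferase activation factor, scaled between plate controls, of at least 2 with compound at 10 µM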
# Target sequence (P08659 whole entry, looked up): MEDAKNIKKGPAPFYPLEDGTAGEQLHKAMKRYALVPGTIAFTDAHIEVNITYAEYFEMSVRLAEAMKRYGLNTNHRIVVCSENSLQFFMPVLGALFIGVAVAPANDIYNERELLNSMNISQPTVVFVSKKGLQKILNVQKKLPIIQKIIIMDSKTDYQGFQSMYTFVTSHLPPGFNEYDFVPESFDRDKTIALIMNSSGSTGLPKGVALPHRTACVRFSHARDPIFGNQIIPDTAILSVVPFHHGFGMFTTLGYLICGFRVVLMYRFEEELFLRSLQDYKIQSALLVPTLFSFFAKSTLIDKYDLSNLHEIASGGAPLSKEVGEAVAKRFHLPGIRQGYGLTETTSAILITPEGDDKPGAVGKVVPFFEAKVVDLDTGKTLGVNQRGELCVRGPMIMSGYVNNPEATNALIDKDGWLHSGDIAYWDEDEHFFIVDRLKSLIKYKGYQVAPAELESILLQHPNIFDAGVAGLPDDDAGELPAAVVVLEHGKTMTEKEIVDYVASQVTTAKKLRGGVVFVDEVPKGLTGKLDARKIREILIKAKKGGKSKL
#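 Material: Luciferase/luciferin reagent mix; Doses: test compounds dosed from 2 mM stocks in 100% DMSO; Schedule: 10 min incubation after luciferase reagent addition, room temperature; Measured by: luminescence from luciferase reaction; Read-out: luminescence gain marking luciferase activators.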
# PPC-1+TRAIL kill – compounds killing PPC-1 cancer cells with TRAIL present, primary screen, TRAIL potentiator project, ATPLite luminescence, uHTS; hit rate 0.41% among 220,000; AID 1443, 2008; PPC-1 cells + TRAIL, ATPLite viability luminescence; cell killing (% activity), % at 4 µM or 5 µM;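 active means cell killing above 50% in the first pass at 4 µM, then a duplicate retest at 5 µM averaging 50% or more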;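 further: plate controls were cells with TRAIL plus DMSO for no effect and medium-only wells lacking cells for full effect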
# FLuc inhib CS – firefly luciferase enzyme inhibitors, primary screen, artefact control for luciferase-based inhibitor screens, biochemical, luminescence, ATPLite | hit rate 1.5% among 200,000 | Luciferin 4-monooxygenase (Photinus pyralis), P08659 | inhibition, % at 10 µM | 10 min;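 active means inhibition above about 50% when tested at 10 µM, limit read from the data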
# PPC1 cytotox – cytotoxicity in PPC-1 cells, confirmation, cytotoxicity control for TRAIL apoptosis potentiator project, cell-based, ATP content luminescence; cytotoxicity, % at 5 µM; hit rate 50% among 1,200; shares compounds with PPC-1+TRAIL kill; PPC-1 viability, ATPlite luminescence, overnight; AID 1447, 2008;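 active means reconfirmed compounds whose average cytotoxicity reaches 50% or more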;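 further: 0% = DMSO-treated cells and 100% = wells holding medium but no cells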
# Starred values were filed as active, the others as inactive; . = no result shown.
SMILES,TRAIL sens C8,FLuc act counter,PPC-1+TRAIL kill,FLuc inhib CS,PPC1 cytotox
COc1ccc(-c2nnc(SCC(=O)c3cc(C)n(Cc4cccs4)c3C)o2)cc1,-5.4,1,5.5,-0.5,.
O=C(Nc1ccccn1)c1sc2cccc(F)c2c1Cl,81.3*,0.2,81.4*,80.7*,82.6*
CCNC(=O)C1(C)CCN(C(=O)c2cccnc2SC)C1 (stereo unspecified),-12.6,.,.,.,.
COC(=O)C(C)(C)c1cccnc1C#N,15.3,.,.,.,.
CC(c1ccco1)N(C(=O)COc1ccc(Cl)cc1Cl)c1ccccn1 (stereo unspecified),56.5*,0.7,13.6,33.1,4.5
COc1cc([N+](=O)[O-])ccc1NC(=O)COC(=O)c1c[nH]c(=O)[nH]c1=O,-15.8,.,.,.,.
O=C(c1ccc2c3c(cccc13)CC2)C1CCCN(Cc2ccncc2)C1 (stereo unspecified),7.7,1,15.8,-4.7,.
COc1cc(CC(=O)OCc2ccccc2F)cc(OC)c1OC,-4.8,.,.,.,.
CCOC(=O)C1=C(C)N(CCCC(=O)O)C(=O)NC1c1ccc([N+](=O)[O-])cc1 (stereo unspecified),7.9,1.1,10.1,-5.3,6.3
CCC1CC(=O)CCN1S(=O)(=O)c1ccc(C)cc1 (stereo unspecified),-5.2,.,.,.,.
CCc1cccc(OCC(=O)Nc2ccc(S(=O)(=O)Nc3ccccn3)cc2)c1,-1.3,1.1,6.5,-6.3,7.9
Cc1csc(NC(=O)c2ccc(N3CCCC3=O)cc2)n1,70.6*,0.1,56.0*,89.2*,53.4*
Clc1ccc(/C=C/c2nc3ccccc3[nH]2)cc1,87.9*,0,86.7*,96.0*,86.0*
O=C(/C=C/Nc1ccc(F)c(F)c1)c1ccc(Br)cc1,14.9,0.8,6.3,16.7,.
CC(C(=O)Nc1nccs1)N1C(=O)c2ccccc2S1(=O)=O (stereo unspecified),17.0,.,.,.,.
COc1ccccc1C(=O)Nc1ccc2c(c1)nc1n2CCSC1,42.7,0.2,28.1,78.2*,34.9
O=C(Nc1nc2ccc([N+](=O)[O-])cc2s1)c1ccco1,.,0.6,26.0,39.6,34.2
O=C(NCC1CC1)c1ccc2c3n(nc2c1)-c1ccccc1CO3,82.7*,.,79.7*,.,75.7*
NC(=O)c1ccccc1N/C=C/C(=O)c1ccc(F)cc1,71.2*,0.1,63.4*,89.5*,57.8*
O=c1[nH]cnc2scc(-c3ccc(-c4ccccc4)cc3)c12,42.2,0.4,58.1*,60.2*,60.3*
COc1cccc(OC)c1C(=O)Nc1ccnn1C,-6.5,.,.,.,.
Clc1ccc(-c2nc3nc4ccccc4nc3n2Cc2ccco2)cc1,39.1,0.9,-9.8,11.4,6.3
COc1ccc2c(C)nc(Nc3nc(-c4ccccc4)cc(=O)[nH]3)nc2c1,41.1,.,42.1,.,44.1
COCCNC(=O)C1(C)CCCN(C(=O)c2ccccc2)C1 (stereo unspecified),6.8,.,.,.,.
Cc1ccc(-n2c(-c3ccc(Br)cc3)c[n+]3c2CCc2ccc4cccnc4c2-3)cc1,65.2*,1,48.3,-3.9,42.7
SMILES,TRAIL sens C8,FLuc act counter,PPC-1+TRAIL kill,FLuc inhib CS,PPC1 cytotox
O=C(O)CCCNS(=O)(=O)c1ccc(F)cc1,-19.4,1,11.8,-3.5,.
Cc1ccc2c(c1)sc(=NC(=O)C1CC1)n2C,18.8,.,22.7,.,.
Cc1ccc(NC(=O)c2noc3c2CCC3)cc1C,26.7,0.5,17.2,49.1,.
Cc1cc(C(=O)Cn2nnc3ccccc3c2=O)c(C)n1-c1ccccc1F,81.1*,0.1,69.1*,85.3*,69.6*
CCCC(=O)Nc1ccc(NC(=O)c2ccccc2)nc1,31.1,.,41.4,.,.
Cc1nc2sc(-c3ccccc3)cc2c(=O)n1N,60.3*,.,47.1,.,46.7
NS(=O)(=O)c1ccc(CCNC(=O)c2cccc(S(=O)(=O)N3CCCC3)c2)cc1,-4.2,.,.,.,.
Cc1cc(=O)[nH]c(N=N/C(=N/Nc2ccc(O)cc2)c2ccccc2)n1,-0.1,0.7,11.8,33.6,1.6
Cc1ccc(NC(=O)Nc2ccccc2C(N)=O)cc1,-25.2,.,9.3,.,.
O=C(CCc1ccc(Oc2cc([N+](=O)[O-])cc([N+](=O)[O-])c2)cc1)N1CCCCC1,6.4,0.8,13.4,23.0,.
O=S(=O)(NCCCCCNS(=O)(=O)c1ccc(F)cc1)c1ccc(F)cc1,3.0,1.1,-6.1,-5.9,-8.2
CCOC(=O)c1nnn2c1nc(SCC(C)=O)c1ccccc12,-7.1,.,12.2,.,.
CCN(CC(=O)Nc1ccc2c(c1)OCCO2)C(=O)c1ccc(Cl)cc1Cl,7.7,.,.,.,.
COc1cc(SC)ccc1C(=O)Nc1ccc(Cl)cn1,90.3*,0.1,87.0*,94.3*,87.3*
O=C(NCc1ccc2c(c1)OCO2)c1cc(-c2ccccc2)on1,-1.4,1,20.6,-2.2,12.6
Cc1csc(NC(=O)c2cc3c(s2)CCCCC3)n1,91.5*,0.1,84.8*,94.7*,82.1*
COc1ccc(C2C(C(=O)N3CCOCC3)c3ccccc3C(=O)N2c2ccc(OC)cc2)cc1 (stereo unspecified),1.9,1,7.0,-1.0,.
CC1CCCN(c2ncnc3c2cnn3-c2ccc(Cl)cc2)C1 (stereo unspecified),86.8*,.,78.5*,.,79.2*
CC1CCCN(c2ncnc3c2cnn3-c2ccccc2)C1 (stereo unspecified),86.0*,.,77.5*,.,78.4*
Clc1ccc(/C=C/c2nc3ccccc3[nH]2)c(Cl)c1,87.1*,0,94.2*,96.5*,94.7*
CN(C)Cc1c(C(=O)N/N=C/CCc2ccccc2)nnn1-c1nonc1N,26.1,.,.,.,.
CC(C)(C)c1ccc(-c2nc(N)nc(N)n2)cc1,30.3,.,15.1,.,.
O=C(COc1ccccc1)NCC(=O)N1CCCCCC1,-2.6,.,.,.,.
O=C1c2ccccc2C(=O)C1c1ccncc1,56.6*,0.2,59.3*,80.3*,57.8*
Cc1cc(C(=O)CN2C(=O)C3CC=CCC3C2=O)c(C)n1-c1ccccc1 (stereo unspecified),62.8*,0.3,48.5,74.0*,53.0*
SMILES,TRAIL sens C8,FLuc act counter,PPC-1+TRAIL kill,FLuc inhib CS,PPC1 cytotox
Cc1cc(C(=O)CN2C(=O)c3ccccc3S2(=O)=O)c(C)n1-c1ccccc1,62.5*,0.4,25.9,62.9*,23.0
CC(=O)N=c1sc2nc3ccccc3nc2n1N(C(C)=O)C(C)=O,15.5,1,-2.5,4.3,-10.4
CCOC(=O)C1=C(CSc2nc(-c3ccncc3)ccc2C#N)OC(N)=C(C#N)C1c1ccc(OC)cc1 (stereo unspecified),-1.3,1.1,-12.2,-6.3,-21.9
Cn1nc(C(=O)Nc2cccc(Cl)c2)cc1C(=O)Nc1cccc(Cl)c1,0.3,.,.,.,.
COc1ccc(-c2ccc(SC)nn2)cc1,86.1*,0.1,76.7*,93.7*,68.7*
O=C(Nc1nc2cc3c(cc2s1)OCO3)c1cccc(N2C(=O)CCC2=O)c1,56.0*,.,49.2,.,58.4*
CCOC(=O)c1ccc(Nc2cc(C)nc(C)c2C(=O)OCC)cc1,11.2,1,3.9,-4.0,-1.6
